Laboratory results from ChEMBL document CHEMBL3593173, “Discovery of novel N-(5-(tert-butyl)isoxazol-3-yl)-N'-phenylurea analogs as potent FLT3 inhibitors and evaluation of their activity against acute myeloid leukemia in vitro and in vivo” (Bioorg Med Chem, 2015).
In brackets after ≈: the same amount, converted by molar mass. Activity calls are given as the source filed them. The calls are words filed in the database; no cut-off is given here.

How the values were obtained:
MV4-11 [1] = assay: Cytotoxicity against human MV4-11 cells incubated for 72 hrs by MTT assay; format: functional, cell-based; conditions: MV4-11, 72 h
Outline: (§1)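 Leukemia cells were grown with 10% FBS at 37 °C in 5% CO₂; MV4-11 was kept in IMDM. Cells were seeded at 1–4 × 10⁴ per well, and an equal volume of medium containing increasing inhibitor concentrations was added. MTT was added for 2–4 h, formazan was dissolved in DMSO, and OD was read at 570 nm to derive IC50.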

[2] = Solubility in EtOH solution; format: physicochemical
[3] = Solubility in PBS solution; format: physicochemical
Mus musculus [4] = assay: Toxicity in FLT3-ITD bearing human MV4-11 cells xenografted NOD-SCID mouse assessed as induction of body weight loss at 10 to 60 mg/kg/day, po; format: organism-based; conditions: in vivo
Outline: (§2)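 MV4-11 cells in exponential growth were washed three times in serum-free medium, resuspended at 1 × 10⁸ cells/mL and injected subcutaneously into NOD-SCID mice aged 5–6 weeks. At 100–200 mm³, tumors were randomized into 4 groups of 6. Dosing was 10, 30 or 60 mg/kg/d, or vehicle (25% PEG400 plus 5% DMSO in water), by oral gavage once daily. Tumor volume was measured every 3 days, and body weight and toxicity signs were monitored.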

MV4-11 [5] = assay: Antitumor activity against FLT3-ITD bearing human MV4-11 cells xenografted in orally dosed NOD-SCID mouse assessed as tumor growth inhibition; format: functional, organism-based; outline: as §2
[6] = AUC (0 to 24 hrs) in Sprague-Dawley rat at 30 mg/kg, po after 15 mins to 24 hrs by HPLC method; format: ADME, organism-based; set-up: dose 30 mg/kg, time < 24 hr, route oral; conditions: in vivo
Outline: (§3)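 Sprague–Dawley rats (n = 3) fasted overnight, then given a single 30 mg/kg oral gavage dose in 25% PEG400, 5% DMSO and 70% distilled water. Heparinized blood was drawn at 15 min, 30 min, 1, 2, 4, 6, 12 and 24 h, and plasma was separated by centrifugation. Plasma levels were measured by liquid–liquid extraction and HPLC.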

MV4-11 [7] = assay: Antitumor activity against FLT3-ITD bearing human MV4-11 cells xenografted in NOD-SCID mouse assessed as induction of complete tumor regression at 60 mg/kg/day, po; format: functional, organism-based; outline: as §2
MV4-11 [8] = assay: Induction of apoptosis in human MV4-11 cells assessed as early apoptotic cells level at 100 nM incubated for 48 hrs by Annexin V-FITC labeling based flow cytometry (reference value: 3.54%); format: functional
MV4-11 [9] = assay: Induction of apoptosis in human MV4-11 cells assessed as early apoptotic cells level at 10 nM incubated for 48 hrs by Annexin V-FITC labeling based flow cytometry (reference value: 3.54%); format: functional
U-937 = assay: Growth inhibition of human U937 cells incubated for 72 hrs by MTT assay; format: functional, cell-based; conditions: U-937, 72 h; outline: as §1
MV4-11 [10] = assay: Antitumor activity against FLT3-ITD bearing human MV4-11 cells xenografted in NOD-SCID mouse assessed as tumor growth inhibition at 10 mg/kg/day, po; format: functional; conditions: MV4-11, po, read-out: TGI; outline: as §2
Jurkat = assay: Growth inhibition of human Jurkat cells incubated for 72 hrs by MTT assay; format: functional, cell-based; outline: as §1
MV4-11 [11] = assay: Antitumor activity against FLT3-ITD bearing human MV4-11 cells xenografted in NOD-SCID mouse assessed as tumor growth inhibition at 30 mg/kg/day, po; format: functional; conditions: MV4-11, po, read-out: TGI; outline: as §2
[12] = Apparent half life in Sprague-Dawley rat at 30 mg/kg, po after 15 mins to 24 hrs by HPLC method; format: ADME, organism-based; conditions: in vivo, read-out: t1/2(app) (converted); outline: as §3
MV4-11 [13] = assay: Induction of apoptosis in human MV4-11 cells assessed as viable cells at 10 nM incubated for 48 hrs by Annexin V-FITC labeling based flow cytometry (reference value: 86.1%); format: functional; conditions: MV4-11, 48 h, read-out: Activity
MV4-11 [14] = assay: Induction of apoptosis in FLT3-ITD bearing human MV4-11 cells xenografted in NOD-SCID mouse at 60 mg/kg/day, po qd for 7 days by TUNEL assay
MV4-11 [15] = assay: Induction of apoptosis in human MV4-11 cells assessed as necrotic cells level at 1 nM incubated for 48 hrs by Annexin V-FITC labeling based flow cytometry (reference value: 3.76%); format: functional
MV4-11 [16] = assay: Induction of apoptosis in human MV4-11 cells assessed as viable cells at 100 nM incubated for 48 hrs by Annexin V-FITC labeling based flow cytometry (reference value: 86.1%); format: functional; conditions: MV4-11, 48 h, read-out: Activity
[17] = Solubility in water; format: physicochemical
A549 = assay: Growth inhibition of human A549 cells incubated for 72 hrs by MTT assay; format: functional, cell-based; conditions: A549, 72 h
Outline: (§4)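 Non-leukemia lines were grown in RPMI 1640 or DMEM with 10% FBS at 37 °C in 5% CO₂. Cells were seeded at 2–5 × 10³ per well and incubated 24 h, then treated with diluted inhibitors for 72 h. MTT was added for 2–4 h, formazan was dissolved in DMSO, and OD was read at 570 nm to derive IC50.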

MV4-11 [18] = assay: Growth inhibition of FLT3-ITD bearing human MV4-11 cells incubated for 72 hrs by MTT assay; format: functional, cell-based; conditions: MV4-11, 72 h; outline: as §1
MV4-11 [19] = assay: Induction of apoptosis in human MV4-11 cells assessed as viable cells at 1 nM incubated for 48 hrs by Annexin V-FITC labeling based flow cytometry (reference value: 86.1%); format: functional; conditions: MV4-11, 48 h, read-out: Activity
K562 = assay: Growth inhibition of human K562 cells incubated for 72 hrs by MTT assay; format: functional, cell-based; conditions: K562, 72 h; outline: as §1
Rattus norvegicus = assay: Volume of distribution at steady state in Sprague-Dawley rat at 30 mg/kg, po after 15 mins to 24 hrs by HPLC method; format: ADME, organism-based; conditions: in vivo; outline: as §3
MV4-11 [20] = assay: Induction of apoptosis in human MV4-11 cells assessed as necrotic cells level at 100 nM incubated for 48 hrs by Annexin V-FITC labeling based flow cytometry (reference value: 3.76%); format: functional
MV4-11 [21] = assay: Induction of apoptosis in human MV4-11 cells assessed as late apoptotic cells level at 1 nM incubated for 48 hrs by Annexin V-FITC labeling based flow cytometry (reference value: 6.61%); format: functional
[22] = Solubility in MeOH solution; format: physicochemical
THP-1 = assay: Growth inhibition of human THP1 cells incubated for 72 hrs by MTT assay; format: functional, cell-based; conditions: THP-1, 72 h; outline: as §1
MV4-11 [23] = assay: Induction of apoptosis in human MV4-11 cells assessed as late apoptotic cells level at 100 nM incubated for 48 hrs by Annexin V-FITC labeling based flow cytometry (reference value: 6.61%); format: functional
MV4-11 [24] = assay: Induction of apoptosis in human MV4-11 cells assessed as late apoptotic cells level at 10 nM incubated for 48 hrs by Annexin V-FITC labeling based flow cytometry (reference value: 6.61%); format: functional
MV4-11 [25] = assay: Induction of apoptosis in human MV4-11 cells incubated for 48 hrs by Annexin V-FITC labeling based flow cytometry; format: functional, cell-based
HepG2 = assay: Growth inhibition of human HepG2 cells incubated for 72 hrs by MTT assay; format: functional, cell-based; conditions: HepG2, 72 h; outline: as §4
MCF7 = assay: Growth inhibition of human MCF7 cells incubated for 72 hrs by MTT assay; format: functional, cell-based; conditions: MCF7, 72 h; outline: as §4
MV4-11 [26] = assay: Inhibition of cell proliferation of FLT3-ITD bearing human MV4-11 cells xenografted in NOD-SCID mouse assessed as reduction in Ki67-positive cells in tumor tissues at 60 mg/kg/day, po qd for 7 days by immunohistochemistry; format: functional, organism-based
Outline: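 NOD-SCID mice bearing subcutaneous MV4-11 xenografts were dosed at 60 mg/kg/d by oral gavage, once daily. Tumors were harvested 7 days later. Proliferation was scored by Ki67 immunostaining and apoptosis by TUNEL staining.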

[27] = Clearance in Sprague-Dawley rat at 30 mg/kg, po after 15 mins to 24 hrs by HPLC method; format: ADME, organism-based; conditions: in vivo; outline: as §3
Mus musculus [28] = assay: Toxicity in FLT3-ITD bearing human MV4-11 cells xenografted NOD-SCID mouse assessed as induction of toxicity signs at 10 to 60 mg/kg/day, po; format: organism-based; conditions: in vivo; outline: as §2
HCT-116 = assay: Growth inhibition of human HCT116 cells incubated for 72 hrs by MTT assay; format: functional, cell-based; conditions: HCT-116, 72 h; outline: as §4
[29] = Cmax in Sprague-Dawley rat at 30 mg/kg, po after 15 mins to 24 hrs by HPLC method; format: ADME, organism-based; set-up: dose 30 mg/kg, route oral; conditions: in vivo; outline: as §3
MV4-11 [30] = assay: Induction of apoptosis in human MV4-11 cells assessed as necrotic cells level at 10 nM incubated for 48 hrs by Annexin V-FITC labeling based flow cytometry (reference value: 3.76%); format: functional
MV4-11 [31] = assay: Induction of apoptosis in human MV4-11 cells assessed as early apoptotic cells level at 1 nM incubated for 48 hrs by Annexin V-FITC labeling based flow cytometry (reference value: 3.54%); format: functional
[32] = Growth inhibition of human PANC1 cells incubated for 72 hrs by MTT assay; format: functional, cell-based; conditions: PANC-1, 72 h; outline: as §4
MV4-11 [33] = assay: Effect on FLT3 protein expression in human MV4-11 cells at 1 to 100 nM incubated for 2 hrs by Western blotting method; format: cell-based; conditions: mv4-11, 2 h, 0.1 µM
Outline: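 MV4-11 cells were treated with increasing concentrations for 2 h at 37 °C, washed in ice-cold PBS and lysed in RIPA buffer with 1% protease cocktail. Lysates were cleared at 13,000 rpm for 15 min at 4 °C, run on 5–10% polyacrylamide gels and transferred to PVDF. Blots were probed with anti-FLT3, anti-p-FLT3 and anti-β-actin, then an HRP secondary antibody.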

[34] = Growth inhibition of human A875 cells incubated for 72 hrs by MTT assay; format: functional, cell-based; conditions: A875, 72 h; outline: as §4
U-251 = assay: Growth inhibition of human U251 cells incubated for 72 hrs by MTT assay; format: functional, cell-based; conditions: U-251, 72 h; outline: as §4
[35] = Solubility in SPSS; format: physicochemical

CC(C)(C)c1cc(NC(=O)Nc2ccc(-c3cn4c(n3)sc3cc(OCCN5CCOCC5)ccc34)cc2)no1 [QUIZARTINIB]
IC50 (MV4-11 [1]): 0.68 nM

CC(C)(C)c1cc(NC(=O)Nc2ccc(-c3cn4cc(I)ccc4n3)cc2)no1
IC50 (MV4-11 [1]): 98.5 nM

C#Cc1ccc2nc(-c3ccc(NC(=O)Nc4cc(C(C)(C)C)on4)cc3)cn2c1
IC50 (MV4-11 [1]): 8.62 nM

CC(C)(C)c1cc(NC(=O)Nc2ccc(-c3cn4cccc(Cl)c4n3)cc2)no1
IC50 (MV4-11 [1]): 353 nM

CC(C)(C)c1cc(NC(=O)Nc2ccc(-c3nc4ccccc4o3)cc2)no1
IC50 (MV4-11 [1]): 82.6 nM

Cc1cccc2nc(-c3ccc(NC(=O)Nc4cc(C(C)(C)C)on4)cc3)cn12
IC50 (MV4-11 [1]): 20.2 nM

COc1ccn2cc(-c3ccc(NC(=O)Nc4cc(C(C)(C)C)on4)cc3)nc2c1
solubility [2]: 3150 µg/mL (≈ 7770 µM)
solubility [3]: 36.6 µg/mL (≈ 90.3 µM)
Activity (Mus musculus [4]): Non-toxic
TGI (MV4-11 [5]): Dose-dependent effect
AUC(0-t) at 24 h [6]: 14300 ng·h/mL
Activity (MV4-11 [7]): Active
Activity (MV4-11 [8]): 6.88%
Activity (MV4-11 [9]): 7.42%
IC50 (U-937): > 20000 nM
inhibition in vivo at 10 mg/kg/day (MV4-11 [10]): 51%
IC50 (Jurkat): > 20000 nM
inhibition in vivo at 30 mg/kg/day (MV4-11 [11]): 87%
half-life [12]: 4.86 h
viability at 0.01 µM (MV4-11 [13]): 63.2%
IC50 (MV4-11 [1]): 2.84 nM
Activity (MV4-11 [14]): Active
Activity (MV4-11 [15]): 5.34%
viability at 0.1 µM (MV4-11 [16]): 54.8%
solubility [17]: 304 µg/mL (≈ 749 µM)
IC50 (A549): 5610 nM
IC50 (MV4-11 [18]): 3 nM
viability at 0.001 µM (MV4-11 [19]): 78.7%
IC50 (K562): > 20000 nM
Vdss (Rattus norvegicus): 14.12 L/kg
Activity (MV4-11 [20]): 15.3%
Activity (MV4-11 [21]): 12.1%
solubility [22]: 7460 µg/mL (≈ 18400 µM)
IC50 (THP-1): 3370 nM
Activity (MV4-11 [23]): 23%
Activity (MV4-11 [24]): 18.6%
Activity (MV4-11 [25]): Dose-dependent effect
IC50 (HepG2): > 20000 nM
IC50 (MCF7): > 20000 nM
inhibition (MV4-11 [26]): Active
CL/F [27]: 33.5 mL/min/kg
Activity (Mus musculus [28]): Non-toxic
IC50 (HCT-116): > 20000 nM
Cmax [29]: 3290 ng/mL
Activity (MV4-11 [30]): 10.8%
Activity (MV4-11 [31]): 3.86%
IC50 [32]: > 20000 nM
Activity (MV4-11 [33]): Non-toxic
IC50 [34]: > 20000 nM
IC50 (U-251): > 20000 nM
solubility [35]: 1.47 µg/mL (≈ 3.63 µM)
